The subject of one series is AXIN2, CD44, PARP, ABC. Nature of the series: Immunoblots of β-catenin–dependent cell lines Colo320 and HCT116. It counts as cell-based, human. To be noted: Colo320 and HCT116, 24 and 48 hours. The gist of the method: (§1)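 HCT116 (McCoy's), Colo320 (RPMI 1640) and RKO (DMEM) were grown with 10% FBS at 37°C, 5% CO2, with DMSO as vehicle. Membranes were probed overnight at 4°C with primary antibodies in blocking buffer, then HRP secondary, and detected by chemiluminescence. Densitometry was normalized to actin.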
(In western blotting, separated proteins are transferred to a membrane and probed.)

Series [1] concerns the target T1, β-catenin complexes with E-cadherin (Homo sapiens, UniProt P35222).
T1 sequence (P35222 2-781 limits assumed): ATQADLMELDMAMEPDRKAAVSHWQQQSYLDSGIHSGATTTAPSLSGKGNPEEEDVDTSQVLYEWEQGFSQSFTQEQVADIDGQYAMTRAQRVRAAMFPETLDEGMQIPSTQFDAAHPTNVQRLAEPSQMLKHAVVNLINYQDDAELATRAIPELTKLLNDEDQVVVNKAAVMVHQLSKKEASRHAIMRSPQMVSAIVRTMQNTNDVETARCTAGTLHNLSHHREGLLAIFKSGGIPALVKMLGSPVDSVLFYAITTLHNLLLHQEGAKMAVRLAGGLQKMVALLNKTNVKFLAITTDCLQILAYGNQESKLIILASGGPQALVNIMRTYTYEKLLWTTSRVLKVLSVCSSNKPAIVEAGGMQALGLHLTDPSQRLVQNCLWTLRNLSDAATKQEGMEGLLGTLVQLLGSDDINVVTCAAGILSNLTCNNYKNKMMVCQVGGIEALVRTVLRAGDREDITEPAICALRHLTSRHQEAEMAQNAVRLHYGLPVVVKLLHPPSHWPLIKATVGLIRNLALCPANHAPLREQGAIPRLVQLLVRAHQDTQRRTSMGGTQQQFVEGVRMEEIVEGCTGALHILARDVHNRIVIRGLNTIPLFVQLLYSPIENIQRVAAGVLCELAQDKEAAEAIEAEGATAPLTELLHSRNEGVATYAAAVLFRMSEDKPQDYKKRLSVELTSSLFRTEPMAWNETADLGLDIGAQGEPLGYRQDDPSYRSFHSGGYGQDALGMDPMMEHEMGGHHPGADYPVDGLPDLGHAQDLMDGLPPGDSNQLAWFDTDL
T1 sequence (P12830 155-882 partner): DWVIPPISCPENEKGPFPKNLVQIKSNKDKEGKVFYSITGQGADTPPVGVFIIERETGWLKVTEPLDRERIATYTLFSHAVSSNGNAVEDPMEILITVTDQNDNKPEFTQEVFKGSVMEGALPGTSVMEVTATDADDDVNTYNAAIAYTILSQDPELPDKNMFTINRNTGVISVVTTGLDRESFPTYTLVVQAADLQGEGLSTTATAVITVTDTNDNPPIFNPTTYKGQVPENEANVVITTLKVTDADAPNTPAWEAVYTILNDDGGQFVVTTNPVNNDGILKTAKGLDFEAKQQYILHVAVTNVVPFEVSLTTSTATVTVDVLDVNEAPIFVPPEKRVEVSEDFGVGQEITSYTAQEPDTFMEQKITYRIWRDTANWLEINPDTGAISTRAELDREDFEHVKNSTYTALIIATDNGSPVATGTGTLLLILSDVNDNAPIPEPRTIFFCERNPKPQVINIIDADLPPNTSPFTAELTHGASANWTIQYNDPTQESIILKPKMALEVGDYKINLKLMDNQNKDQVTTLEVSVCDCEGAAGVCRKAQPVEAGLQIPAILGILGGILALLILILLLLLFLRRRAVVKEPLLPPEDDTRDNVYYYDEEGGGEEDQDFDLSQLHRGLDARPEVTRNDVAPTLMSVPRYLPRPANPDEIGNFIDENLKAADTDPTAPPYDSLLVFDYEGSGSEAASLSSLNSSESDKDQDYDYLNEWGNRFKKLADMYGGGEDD
The experiment in a line: β-catenin Co-IP assay in DLD-1 cells. Type of series: cell-based. The gist of the method: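 DLD-1 cells treated 16 h with DMSO vehicle or 1, 10 or 20 μM compound, then lysed in whole-cell lysis buffer. 800 μg extract incubated with 3.5 μg anti-β-catenin, with normal rabbit IgG as negative control. Protein G magnetic beads added for 1 h at 4°C, washed four times (150 mM NaCl) and eluted in reducing buffer. 2% input included. Immunoblotting used chemiluminescence and actin-normalised densitometry.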

Another series has as its system Colo320 and HCT116 cells. The experiment in a line: Proliferation assay, β-catenin–dependent cell lines. It counts as cell-based, human. The settings on record: 5, 10, or 20 μM; 24, 48, 72, and 96 hours. Put shortly: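 Colo320, HCT116 and RKO cells were seeded in triplicate at 3000 cells/well and treated with DMSO vehicle or 5, 10 or 20 μM compound. Proliferation was measured by CellTiter-Glo 2.0 luminescence, relative to the respective baseline readings.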

For the next series, the target named is T2, β-catenin/BCL9 complexes (Homo sapiens, UniProt P35222).
T2 sequence (P35222 2-781 limits assumed): T1 sequence (P35222 2-781 limits assumed)
Nature of the series: BCL9 Co-IP assay in Colo320 and HCT116 cells. Type of series: cell-based. The settings on record: Colo320 and HCT116, 16 hours. Put shortly: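 Colo320 and HCT116 cells (with 4T1) were treated for 16 h with DMSO vehicle or 1, 10 or 20 μM compound. Nuclei were isolated and digested with hypotonic and digestion buffers, and nuclear protein was quantified by Bradford. 800 μg nuclear extract was immunoprecipitated overnight at 4°C with 3.5 μg anti-BCL9, with normal rabbit IgG as negative control, then immunoblotted.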

Series [2] relates to Wnt transcriptional activity. Nature of the series: Dual-luciferase Wnt reporter assay in Colo320 and HCT116 cells. It counts as cell-based, human. The settings on record: 16 hours, versus vehicle. The gist of the method: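 Stable reporter cells came from lentiviral transduction: firefly luciferase under a 7XTCF promoter and Renilla luciferase under an EF1alpha promoter. 30,000 cells/well were treated 16 h with DMSO vehicle or increasing compound concentrations. Firefly and Renilla signals were read by Dual-Glo, in triplicate.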
(In general: Reporter assays use an easily measured gene product as a stand-in for the process of interest.)

Series [3] deals with Wnt target genes AXIN2 and CD44. Nature of the series: RT-qPCR of Wnt target genes in Colo320 and HCT116 cells. It counts as cell-based, human. The settings on record: 10 or 20 μM for 6, 24, and 48 hours. Put shortly: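 Colo320 and HCT116 cells treated with DMSO vehicle or 10 or 20 μM compound for 6, 24 and 48 h. Total RNA isolated with TRIzol, reverse-transcribed, and SYBR Green qPCR run. Expression normalised to B2M and PMM1 or GAPDH by the ΔΔCT method.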
On the technique in general: Quantitative PCR measures a nucleic acid by following its amplification.

In another series the test system is AXIN2, CD44, PARP. Nature of the series: Immunoblots of β-catenin–independent cell line RKO. Type of series: cell-based, human. To be noted: RKO cells. The gist of the method: as §1
The next series deals with HCT116 and Colo320 cells. The experiment in a line: Viability assay. To be noted: 48 hours; for cell viability compared to vehicle controls: 20 μM; for effect of addition of cholesterol on viability: 20 μM compound ± cholesterol 20 μM. It counts as cell-based, human. Put shortly: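 HCT116 and Colo320 cells were treated 48 h with the indicated agents at 20 μM, including water-soluble cholesterol, alone or combined. Viability was measured by CellTiter-Glo luminescence in triplicate and expressed relative to vehicle-treated cells.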

A further series has as its system HCT116 cells. Nature of the series: Fluorescent staining of lipids and cholesterol in HCT116 cells. Type of series: cell-based, human. To be noted: treated for 24 and 48 hours. The gist of the method: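 HCT116 cells in glass-bottomed dishes treated with vehicle or 20 μM compound for 4, 8, 24 and 48 h. Fixed in 4% paraformaldehyde, stained with 2 μM BODIPY 493/503 for 15 min plus DAPI (1 μg/ml). Cholesterol stained with a filipin III kit. For localisation at 48 h, filipin was combined with anti-SERCA-ATPase (ER) or LipidSpot (lipid droplets). Imaged with a ×40 dry objective.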

The target of series [4] is human CTNNB1 region 141-305 (short protein) (human) (UniProt P35222). Nature of the series: ITC.
Series [5] concerns the target T3, full-length recombinant β-catenin (1 to 781 amino acids, 88 kDa) (human, UniProt P35222 1-781).
T3 sequence: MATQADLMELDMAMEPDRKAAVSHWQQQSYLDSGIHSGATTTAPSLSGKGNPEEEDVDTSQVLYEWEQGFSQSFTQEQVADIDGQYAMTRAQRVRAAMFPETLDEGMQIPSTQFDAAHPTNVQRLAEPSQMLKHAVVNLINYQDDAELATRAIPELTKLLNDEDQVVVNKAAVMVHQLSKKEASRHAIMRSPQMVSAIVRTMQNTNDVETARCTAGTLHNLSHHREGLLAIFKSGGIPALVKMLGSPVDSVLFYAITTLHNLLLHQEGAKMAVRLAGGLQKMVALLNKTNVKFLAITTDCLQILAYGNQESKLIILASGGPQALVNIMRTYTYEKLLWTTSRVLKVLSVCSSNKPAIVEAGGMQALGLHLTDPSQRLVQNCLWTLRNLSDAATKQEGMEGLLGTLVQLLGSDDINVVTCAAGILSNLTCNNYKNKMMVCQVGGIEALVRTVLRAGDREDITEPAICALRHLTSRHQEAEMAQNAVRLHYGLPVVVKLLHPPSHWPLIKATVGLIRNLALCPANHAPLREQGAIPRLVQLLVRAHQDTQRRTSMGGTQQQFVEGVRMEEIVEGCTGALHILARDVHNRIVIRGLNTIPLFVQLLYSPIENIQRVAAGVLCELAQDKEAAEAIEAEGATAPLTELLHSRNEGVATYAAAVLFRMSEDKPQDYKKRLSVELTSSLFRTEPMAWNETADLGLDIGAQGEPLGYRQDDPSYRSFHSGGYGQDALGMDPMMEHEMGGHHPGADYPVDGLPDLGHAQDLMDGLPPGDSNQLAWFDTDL
Nature of the series: AlphaScreen or HTRF.

The results in this text go back to PMC9054024 (Science Advances, 2022).

Ends that are not written are not given here. * marks the point of attachment. Biotin = O=C1N[C@H]2[C@H](CS[C@H]2CCCCC(=O)*)N1

Take `O=C(Nc1ccccc1Oc1nc2ccccc2n2cnnc12)c1cccs1` [C-2]: in the series with AXIN2, CD44, PARP, ABC, the PARP cleavage entry was “increased the cleavage of poly(adenosine diphosphate–ribose) polymerase (PARP)”; the “abundance of active β-catenin (ABC)” value is given as “decreased abundance of “active” dephosphorylated β-catenin”; the “protein expression of AXIN2 and CD44” value is “significantly decreased the protein expression of AXIN2 and CD44”. Besides, the “disruption of β-catenin complexes with E-cadherin” value in series [1] was “Neither compound disrupted the ability of β-catenin to form complexes with E-cadherin”. The proliferation result with Colo320 and HCT116 cells was “significantly reduced the proliferation”. At β-catenin/BCL9 complexes, the “concentration inhibiting β-catenin/BCL9 complexes in Co-IP” value was 1 µM. Also, the “inhibition of Wnt signaling (firefly/renilla luciferase ratio)” value in series [2] is reported as “significantly inhibited Wnt signaling”. Moreover, the “expression of AXIN2 and CD44 mRNAs” value in series [3] is “significantly inhibited the expression of AXIN2 and CD44 mRNAs”. Also, in the series with AXIN2, CD44, PARP, the PARP cleavage result is “minor PARP cleavage at 10 and 20 μM”; the “expression of AXIN2 or CD44 protein” value is “did not affect their expression of AXIN2 or CD44 protein”.

As to `COc1ccc(C)cc1CN1CCC(c2cc3ncccc3cn2)CC1` [C-3], on β-catenin/BCL9 complexes, the “concentration inhibiting β-catenin/BCL9 complexes in Co-IP” value worked out at 20 µM.

For the molecule `O=C1[C@H](Cc2ccc(O)cc2)N2C(=O)CCN(C(=O)NCc3ccccc3)[C@H]2CN1Cc1cccc2ccccc12` [ICG-001, reference compound], the “inhibition of Wnt signaling (firefly/renilla luciferase ratio)” value in [2] is “significantly inhibited Wnt signaling”. The “cell viability compared to vehicle controls” value in the series with HCT116 and Colo320 cells is on record as “significantly reduced cell viability”.

On to `CCN(CC)CCO[C@H]1CC[C@@]2(C)C(=CC[C@@H]3[C@@H]2CC[C@]2(C)C(=O)CC[C@@H]32)C1.Cl` [U-18666A], for which the “intracellular lipids (BODIPY)” value in the series on HCT116 cells is listed as “substantial intracellular lipid accumulation”.

Take `CC(C)c1cc(C(C)C)c(CC(=O)NS(=O)(=O)Oc2c(C(C)C)cccc2C(C)C)c(C(C)C)c1` [avasimibe]: in the series with HCT116 and Colo320 cells, the “effect of addition of cholesterol on viability” value was “did not affect the viability” and the “cell viability compared to vehicle controls” value is given as “significantly reduced cell viability”.

`CC[C@H](C)C(=O)O[C@H]1C[C@@H](C)C=C2C=C[C@H](C)[C@H](CC[C@@H]3C[C@@H](O)CC(=O)O3)[C@H]21` [lovastatin]: in the series on HCT116 and Colo320 cells, the “effect of addition of cholesterol on viability” value is given as “did not affect the viability” and the “cell viability compared to vehicle controls” value was “significantly reduced cell viability”.

A word on the Kd: it is the free concentration of one partner at which half of the binding sites on the other are occupied at equilibrium, for simple one-to-one binding. For nonbiotinylated BCL9-HD2 peptide, the Kd in [4] is 2740 nM.

B1: N-terminal biotinylated BCL9-HD2 peptide (peptide)
peptide: Biotin-LSQEQLEHRERSLQTLRDIQRM
For the molecule B1, the binding result in series [5] is on record as “binds”.
